NR2E3 ag-1: agonists of human nuclear receptor NR2E3; AID 2300; inhibition of corepressor binding, % at 4.78 µM; GST-NR2E3/biotin-RetCOR TR-FRET, 1536-well; Q9Y5X4; hit rate 0.12% among 320,000;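 active = percent inhibition above the cutoff of mean plus 3 SD of all tested compounds, set per screening campaign, cut at about 20% in these data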;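 note: 0% = DMSO wells and 100% = biotin wells as full block of FRET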
Target sequence (Q9Y5X4 whole entry, looked up): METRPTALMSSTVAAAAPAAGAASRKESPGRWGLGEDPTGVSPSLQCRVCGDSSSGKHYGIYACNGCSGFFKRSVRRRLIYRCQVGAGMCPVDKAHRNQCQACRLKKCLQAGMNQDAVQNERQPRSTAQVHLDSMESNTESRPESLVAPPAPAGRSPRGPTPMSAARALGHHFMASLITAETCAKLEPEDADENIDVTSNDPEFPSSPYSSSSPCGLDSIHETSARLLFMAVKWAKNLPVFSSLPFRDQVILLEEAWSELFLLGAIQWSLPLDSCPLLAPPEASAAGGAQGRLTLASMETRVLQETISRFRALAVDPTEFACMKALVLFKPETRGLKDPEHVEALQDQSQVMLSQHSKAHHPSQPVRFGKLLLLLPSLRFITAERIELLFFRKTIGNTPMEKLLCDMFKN
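Material – GST-tagged NR2E3 plus biotinylated RetCOR corepressor · Quantity – NR2E3 fusion 1.35 nM · Times – 5 h incubation at 4 °C · Medium – pH 7.5 Tris-based buffer · Technique – TR-FRET, Eu(K)-anti-GST donor, streptavidin-D2 acceptor, ex 340, em 617/671 nm · Benchmarks – high control biotin, low control 0.6% DMSO · Format – 1536-well plates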
NR2F2 inh: blocks human COUP-TFII nuclear receptor. P24468. HEK293T NGFI-A luciferase reporter, luminescence. inhibition, % at 8.6 µM. hit rate 0.7% among 370,000;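 active = inhibition above a per-plate cutoff, mean inhibition of test wells between control levels plus 3 SD, cut at about 38% in these data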;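 note: cells cotransfected with COUP-TFII expression vector driving the NGFI-A reporter; 0% = median of COUP-TF2 test wells and 100% = reporter-only cells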
NR2E3 ag-2: agonists of human NR2E3 nuclear receptor; inhibition of corepressor binding, % at 3.98 µM; CHO-S Gal4-NCOR/VP16-NR2E3 two-hybrid, luciferase; hit rate 0.35% among 360,000; Q9Y5X4;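 active = inhibition above the mean of all tested compounds plus 3 SD, cut at about 70% in these data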;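 note: 0% = DMSO with NR2E3 transfected cells and 100% = cells lacking NR2E3 construct; higher means lower luciferase signal from less NR2E3 corepressor binding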
SMARCA2 activ: activators of SMARCA2 function. hit rate 1% among 370,000. activation, % at 9.1 µM. MG213 cells, MMTV-luciferase reporter, dexamethasone, overnight. AID 652017; in the data active = activation above about 7.8%;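 note: 0% = vehicle wells and 100% = reference activator wells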
GalR3 antag: human GalR3 antagonism. O60755. HEK293 GalR3-CNG cAMP membrane potential fluorescence; galR3 body fused to GalR1 C-terminus. inhibition, % at 3 µM. hit rate 0.44% among 360,000;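 active = inhibition above the screen-wide average plus 3 SD, cut at about 13% in these data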;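 note: forskolin and galanin both at EC90 stimulate the cells; cAMP rise reported by CNG channel membrane potential dye signal; 0% = forskolin plus galanin with DMSO and 100% = forskolin alone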
Target sequence (O60755 1-299 limits assumed): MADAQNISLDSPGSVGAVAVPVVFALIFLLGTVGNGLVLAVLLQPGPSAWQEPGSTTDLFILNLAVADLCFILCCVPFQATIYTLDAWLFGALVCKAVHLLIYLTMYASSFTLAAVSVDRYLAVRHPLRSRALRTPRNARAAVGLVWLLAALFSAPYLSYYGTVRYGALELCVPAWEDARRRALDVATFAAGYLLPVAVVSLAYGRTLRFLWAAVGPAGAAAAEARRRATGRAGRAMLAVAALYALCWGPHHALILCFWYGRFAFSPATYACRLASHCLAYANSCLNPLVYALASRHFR
NR2E3 ag confirm: NR2E3 agonism confirmed in two-hybrid assay; hit rate 51% among 2,300; inhibition, % at 3.98 µM; shares compounds with NR2E3 ag-2; CHO-S mammalian two-hybrid NR2E3-NCOR, luciferase luminescence;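 active = average inhibition above a cutoff equal to the mean inhibition of all tested compounds plus one SD, cut at about 70% in these data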;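 note: 0% = DMSO in NR2E3 cells and 100% = DMSO in cells lacking NR2E3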
GAL4-VP16 luc: reduces GAL4-VP16 reporter signal in NR2E3 counterscreen | shares compounds with NR2E3 ag-2 | CHO-S GAL4-VP16 luciferase reporter, luminescence | inhibition, % at 3.98 µM | hit rate 29% among 2,300 | AID 624379;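 active = mean inhibition above a cutoff equal to the average over all tested compounds plus one standard deviation, cut at about 70% in these data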;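 note: luciferase from a UAS reporter driven by GAL4-VP16 transactivation; 0% = DMSO with VP16-transfected cells and 100% = DMSO with cells lacking VP16; higher means less reporter light so more repression of VP16 activity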
GalR3 antag conf: GalR3 (human) antagonism, confirmation; shares compounds with GalR3 antag; HEK293 GalR3 CNG cAMP biosensor, membrane potential fluorescence; galR3 fused to GalR1 carboxy tail; challenged with forskolin and galanin at EC90; inhibition, % at 3 µM; hit rate 59% among 1,600;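 active = inhibition above the primary screen's cutoff, the mean inhibition of all screened compounds plus 3 SD, cut at about 13% in these data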;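 note: 0% = forskolin plus galanin and 100% = forskolin alone with DMSO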
HEK-CNG parental: acts as nonspecific agonist in parental HEK-CNG cells | shares compounds with GalR3 antag | HEK293-CNG parental cells, cAMP membrane potential fluorescence; normalised: DMSO wells 0%, forskolin wells 100% | activation, % at 3 µM | hit rate 10% among 1,600 | AID 652268; in the data active = activation above about 1.3%
Gal4-VP16 ctr: counter-screen for COUP-TFII antagonists: inhibitors of VP16. shares compounds with NR2F2 inh. HEK293 Gal4-VP16 luciferase reporter, luminescence. inhibition, % at 8.5 µM. hit rate 25% among 2,500; in the data active = inhibition above about 13%
NR2F2 inh conf: confirmation of human COUP-TFII (NR2F2) inhibitors; shares compounds with NR2F2 inh; HEK293 NGFI-A luciferase reporter, luminescence; inhibition, % at 8.5 µM; hit rate 45% among 2,500; AID 687008;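 active = mean inhibition over three repeats above a set limit taken from the earlier primary screen, cut at about 38% in these data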;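 note: 100% = cells given the luciferase reporter alone without the COUP-TF2 vector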
* = called active by the depositor; . = not tested or not shown. This is a sample that favours compounds with a hit; in the whole collection about 2.2% have one here.

SMILES	NR2E3 ag-1	NR2F2 inh	NR2E3 ag-2	SMARCA2 activ	GalR3 antag	NR2E3 ag confirm	GAL4-VP16 luc	Gal4-VP16 ctr	NR2F2 inh conf	others
Cc1ccc(C(=O)Nc2cccc(NC(=O)c3ccc(C)c([N+](=O)[O-])c3)n2)cc1[N+](=O)[O-]	1.9	-5.2	2.2	-2.1	-1.6	.	.	.	.
COc1ccc(CNCC(O)COc2cccc3c2OC(C)(C)C3)cc1 (centres undefined)	2.9	36.9	50.6	-3.5	-4.7	46.4	60.7	.	.
CN(C(=O)c1ccco1)c1nc(-c2ccc(Cl)cc2)cs1	0.3	-6.4	-19.5	0.8	-11.4	.	.	.	.
COc1cc(CSc2nnnn2-c2ccc(C)cc2)cc(OC)c1OC	8.5	68.5*	97.8*	-7.5	95.6*	93.8*	83.7*	0.3	53.9*	GalR3 antag conf=97.7*;HEK-CNG parental=0.4
Cc1ccc(C(=O)Nc2sc(C)c(-c3ccccc3)c2C(N)=O)cc1[N+](=O)[O-]	0.8	56.3*	54.4	-6.4	-3.7	56.5	16.1	26.7*	84.2*
O=c1cc(CSc2nnc(NC3CCCCC3)s2)nc2sccn12	4.7	17.1	-0.3	-3.7	-0.8	.	.	.	.
Cc1onc(-c2ccccc2Cl)c1C(=O)Nc1nnc(-c2ccc(F)cc2)s1	4.8	-3.7	9.2	-1.1	.	.	.	.	.
O=C(Nc1nnc(SCc2ccc(F)cc2)s1)c1ccccn1	.	-15.1	64.9	2.3	-0.5	48.9	4.7	.	.
Cn1nc(CC(=O)Nc2ccc(N3CCN(C(=O)OC(C)(C)C)CC3)cc2)c2ccccc2c1=O	-3.0	53.2*	75.7*	-6.3	3.7	90.1*	79.1*	7.3	64.4*
c1ccc(CNc2nc(-c3ccccc3)nc3ccccc23)cc1	0.1	2.2	-26.9	2.6	-14.2	.	.	.	.
Cc1cc(-n2c(C)cc(C(=O)CSc3ncnc4ccccc34)c2C)no1	2.8	53.9*	91.6*	-5.7	91.1*	96.9*	86.4*	-3.6	60.0*	GalR3 antag conf=2.9;HEK-CNG parental=-0.1
CCc1onc(C)c1C(=O)Nc1ccc2c(c1)OCO2	0.4	-1.6	-23.1	1.1	.	.	.	.	.	GalR3 antag conf=5.3;HEK-CNG parental=-0.1
CC1CCc2nc(NC(=O)CSc3nc4ccccc4o3)sc2C1 (centres undefined)	0.7	43.4*	84.4*	-6.0	-7.3	61.7	56.9	30.6*	67.8*
COC(=O)C1CN(C2CC2)CCS(=O)(=O)N1Cc1cn(Cc2ccc(C)cc2)nn1 (centres undefined)	.	3.9	.	-5.1	.	.	.	.	.
Cc1csc(NC(=O)Cc2nn(C)c(=O)c3ccccc23)n1	1.9	44.7*	68.4	-2.7	-2.8	65.0	54.0	-3.6	24.8
COC1=CC(=O)c2nc(Cl)ccc2C1=O	.	38.4*	64.0	-14.9	-9.8	36.5	33.4	34.8*	26.4
Cc1ccsc1-c1nc(CSCC(=O)N2CCN(c3ccccc3)CC2)c(C)o1	4.0	14.8	58.3	2.7	.	34.8	27.3	.	.
Cc1cc(C(=O)NC2CCCc3c2cnn3-c2ccc(C(C)(C)C)cc2)nn1C (centres undefined)	-5.0	64.0*	101.4*	-4.1	97.0*	93.7*	81.5*	3.4	70.7*	GalR3 antag conf=106.2*;HEK-CNG parental=-0.5
O=C(c1cc(S(=O)(=O)N2CCN(c3ccccc3)CC2)ccc1Cl)N1CCCC(C(F)(F)F)C1 (centres undefined)	1.9	46.1*	81.5*	-6.6	-4.6	92.3*	76.3*	1.9	31.8
COc1ccc(C(=O)Nc2nnc(Cc3cccs3)s2)cc1OC	12.1	-3.7	62.7	0.2	-0.5	61.9	23.5	.	.
Cc1cc(Br)c(S(=O)(=O)NCc2ccncc2)cc1C	2.4	54.0*	81.8*	-3.4	100.8*	70.3*	65.6	8.4	47.0*	GalR3 antag conf=105.1*;HEK-CNG parental=-0.3
CC(=O)N1CCc2cc(S(=O)(=O)Nc3cccc(C(F)(F)F)c3)ccc21	-0.6	26.7	64.6	-3.2	-10.6	62.6	38.1	.	.
CCn1cc(C(=O)NC2CCCc3c2cnn3-c2cccc(C)c2C)cn1 (centres undefined)	-0.1	63.5*	104.9*	-4.7	97.0*	94.8*	88.3*	-4.1	50.0*	GalR3 antag conf=113.9*;HEK-CNG parental=-0.5
Oc1ccccc1N=Cc1ccc[nH]1	-2.5	-0.9	57.7	-2.1	-3.7	6.8	14.7	.	.
CCOC(=O)N1CCC(NC(=O)C2CCCN(Cc3nc(-c4cccc(C)c4)oc3C)C2)CC1 (centres undefined)	1.3	42.3*	74.9*	-6.8	-5.2	75.6*	68.0	-4.9	25.9
SMILES	NR2E3 ag-1	NR2F2 inh	NR2E3 ag-2	SMARCA2 activ	GalR3 antag	NR2E3 ag confirm	GAL4-VP16 luc	Gal4-VP16 ctr	NR2F2 inh conf	others
O=C(Nc1ccc(OC(F)(F)F)cc1)Nc1c(-c2ccc(C(F)(F)F)cc2)nc2ncccn12	.	4.5	.	0.7	.	.	.	.	.
Cc1cc(C(=O)Nc2ccc(Cl)cc2)c(C)n1-c1ccccc1	1.4	86.0*	88.5*	-7.8	-3.4	82.1*	55.2	80.8*	98.9*
COc1cc(S(=O)(=O)NCc2ccncc2)ccc1Br	3.9	56.3*	94.5*	-3.0	63.1*	78.4*	68.5	7.7	43.5*	GalR3 antag conf=90.1*;HEK-CNG parental=-0.3
CC(=O)c1cnc(SCc2ccc(Cl)cc2)nc1C	-2.3	-10.2	-2.2	-1.0	-2.2	.	.	.	.
CCCCN(C)C(=O)c1ccc2c(c1)NC(=O)C(C)(C)O2	.	-17.2	.	-3.0	.	.	.	.	.
COC(=O)[C@H](CC(C)C)N(Cc1cn(Cc2ccc(C)cc2)nn1)S(=O)(=O)c1ccccc1Br	.	-3.3	.	-4.6	.	.	.	.	.
Cc1ccc(C(=O)NNC(=S)NC(=O)c2ccc(Cl)cc2Cl)cc1	2.1	4.9	54.3	-1.7	-3.4	47.6	29.3	.	.
Cc1cccc(-n2ncc3c2CCCC3NC(=O)c2ccncc2)c1C (centres undefined)	.	63.8*	83.0*	-3.7	89.7*	85.1*	76.8*	1.6	48.7*	GalR3 antag conf=110.7*;HEK-CNG parental=-0.5
